Data reported in ChEMBL document CHEMBL3351549, “Discovery of a Potent and Selective BCL-XL Inhibitor with in Vivo Activity” (ACS Med Chem Lett, 2014).
Activity calls are given as the source filed them. The calls are words filed in the database; no cut-off is given here.

Experiments:
Bcl-2-like protein 1 [1] = molecular target: T1, Bcl-2-like protein 1 (Homo sapiens, UniProt Q07817); assay: Inhibition of BCL-XL (unknown origin) incubated for 1 hr by TR-FRET assay
Bcl-2-like protein 1 [2] = molecular target: T1, Bcl-2-like protein 1; assay: Inhibition of BCL-XL (unknown origin) incubated for 1 hr in presence of 1% human serum by TR-FRET assay
[3] = molecular target: Apoptosis regulator Bcl-2 (Homo sapiens, UniProt P10415); assay: Inhibition of BCL-2 (unknown origin) incubated for 1 hr by TR-FRET assay
[4] = Cytotoxicity against BCL-XL-dependent human NCI-H146 cells in presence of 10% human serum incubated for 48 hrs by Cell titerGlo reagent based assay; format: functional; settings: NCI-H146, 48 h
[5] = Cmax in SCID-Beige mouse at 5 mg/kg, ip; format: ADME, organism-based; parameters: dose 5 mg/kg, route intraperitoneal; settings: in vivo
Procedure, shortened: (§1)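 Nontumor-bearing SCID-Beige mice got a single IP dose of 5 mg/kg. Vehicle was 5% DMSO, 10% EtOH, 20% Cremophor ELP and 65% DSW. Pharmacokinetic parameters were taken from plasma exposure after the single dose.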

[6] = Tmax in SCID-Beige mouse at 5 mg/kg, ip; format: ADME, organism-based; parameters: dose 5 mg/kg, route intraperitoneal; settings: in vivo; procedure, shortened: as §1
[7] = AUC in SCID-Beige mouse at 5 mg/kg, ip; format: ADME, organism-based; parameters: dose 5 mg/kg, route intraperitoneal; settings: plasma; procedure, shortened: as §1
[8] = Drug concentration in SCID-Beige mouse at 5 mg/kg, ip after 12 hrs; format: ADME, organism-based; parameters: dose 5 mg/kg, route intraperitoneal; settings: in vivo, read-out: Drug uptake; procedure, shortened: as §1
Bcl-2-like protein 2 = molecular target: T2, Bcl-2-like protein 2 (Homo sapiens, UniProt Q92843); assay: Binding affinity to BCL-W (unknown origin)
T2 sequence (Q92843 whole entry): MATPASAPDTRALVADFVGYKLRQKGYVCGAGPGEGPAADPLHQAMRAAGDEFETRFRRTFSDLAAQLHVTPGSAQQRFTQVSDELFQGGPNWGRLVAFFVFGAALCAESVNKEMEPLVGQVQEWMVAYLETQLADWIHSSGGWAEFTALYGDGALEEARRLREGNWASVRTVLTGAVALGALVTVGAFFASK

[9] = molecular target: Induced myeloid leukemia cell differentiation protein Mcl-1 (Homo sapiens, UniProt Q07820); assay: Binding affinity to MCL1 (unknown origin)
Mus musculus [10] = assay: Reduction in platelets count in SCID-Beige mouse at 5 mg/kg, ip after 6 hrs; format: functional, organism-based; parameters: dose 5 mg/kg
Procedure, shortened: (§2)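 Nontumor-bearing female SCID-Beige mice received a single IP dose of 5 mg/kg in the 5% DMSO/10% EtOH/20% Cremophor ELP/65% DSW vehicle. Blood was taken by retro-orbital bleed at regular intervals after dosing and platelets were counted.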

Mus musculus [11] = assay: Reduction in platelets count in SCID-Beige mouse at 5 mg/kg, ip after 72 hrs; format: functional, organism-based; parameters: dose 5 mg/kg; procedure, shortened: as §2
[12] = Antitumor activity against BCL-XL-dependent human NCI-H146 cells xenografted in SCID-Beige mouse assessed as tumor growth inhibition at 5 mg/kg, ip for 14 days; format: functional; settings: route intraperitoneal
Procedure, shortened: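 Female SCID-Beige mice carried subcutaneous NCI-H146 xenografts and were dosed at 5 mg/kg IP QD ×14, or with an equal volume of vehicle (5% DMSO/10% EtOH/20% Cremophor ELP/65% DSW). There were 5 mice per time point. Tumor volume was calculated as W²·L·0.5 from perpendicular diameters and tracked over time. Treated and untreated groups were compared by Student's t test (p < 0.05).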

[13] = Cytotoxicity against BCL-XL-dependent human NCI-H146 cells in presence of 10% human serum
Bcl-2-like protein 1 [14] = molecular target: T1, Bcl-2-like protein 1; assay: Binding affinity to BCL-XL (unknown origin)

T1 sequence (Q07817 whole entry): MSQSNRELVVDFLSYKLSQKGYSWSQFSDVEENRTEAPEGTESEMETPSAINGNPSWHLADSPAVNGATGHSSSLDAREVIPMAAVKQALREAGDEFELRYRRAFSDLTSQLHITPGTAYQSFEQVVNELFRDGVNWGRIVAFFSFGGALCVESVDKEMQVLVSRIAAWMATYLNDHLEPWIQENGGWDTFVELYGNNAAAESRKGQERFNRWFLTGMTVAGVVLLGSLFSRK
Sequence of Apoptosis regulator Bcl-2 (P10415 whole entry): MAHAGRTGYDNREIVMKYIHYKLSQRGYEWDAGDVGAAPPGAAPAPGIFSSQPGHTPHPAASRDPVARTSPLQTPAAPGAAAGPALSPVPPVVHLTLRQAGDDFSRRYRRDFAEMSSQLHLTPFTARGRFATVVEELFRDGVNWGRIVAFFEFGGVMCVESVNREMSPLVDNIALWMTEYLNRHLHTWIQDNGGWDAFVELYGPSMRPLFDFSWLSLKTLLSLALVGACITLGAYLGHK
Sequence of Induced myeloid leukemia cell differentiation protein Mcl-1 (Q07820 whole entry): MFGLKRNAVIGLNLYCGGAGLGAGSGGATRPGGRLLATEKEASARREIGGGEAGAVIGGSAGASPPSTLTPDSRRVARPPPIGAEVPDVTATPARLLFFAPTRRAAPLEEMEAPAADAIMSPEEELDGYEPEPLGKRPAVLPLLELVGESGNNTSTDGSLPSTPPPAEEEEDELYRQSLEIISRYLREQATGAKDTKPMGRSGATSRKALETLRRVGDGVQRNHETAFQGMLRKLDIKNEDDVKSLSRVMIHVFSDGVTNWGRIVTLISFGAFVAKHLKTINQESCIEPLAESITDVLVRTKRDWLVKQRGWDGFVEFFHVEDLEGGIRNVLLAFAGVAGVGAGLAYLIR

Compound CN(C)CC#Cc1ccc(OCCCc2sc(N3CCc4cccc(C(=O)Nc5nc6ccccc6s5)c4C3)nc2C(=O)O)c(F)c1 [A-1155463] has a Ki (Bcl-2-like protein 1 [1]) of less than 10 pM, a Ki (Bcl-2-like protein 1 [2]) of 100 pM and a Ki [3] of 0.08 µM. It also gave an EC50 [4] of 0.065 µM, a Cmax [5] of 1800 nM and a Tmax [6] of 2 h. The AUC [7] was 9.19 µM·h, the concentration at 12 h [8] was 180 nM and the Ki (Bcl-2-like protein 2) was 0.019 µM. For the same compound, the Ki [9] was greater than 0.44 µM, the inhibition (Mus musculus [10]) was “Active” and the inhibition (Mus musculus [11]) was “inactive”. For the same compound, the Imax [12] was 44%.
In the case of O=C(Nc1nc2ccccc2s1)c1cccc2c1CN(c1nc(C(=O)O)c(CCCOc3ccc(-n4ncc5cncnc54)cc3)s1)CC2, the Ki (Bcl-2-like protein 1 [1]) is reported as 42 pM, the Ki (Bcl-2-like protein 1 [2]) is reported as 380 pM and the Ki [3] is reported as 0.17 µM.
Compound NCc1ccc(OCCCc2sc(-c3ccc4c(c3)/C(=N/Nc3nc5ccccc5s3)CCC4)nc2C(=O)O)cc1 has an EC50 [13] of 0.55 µM.
In the case of O=C(Nc1nc2ccccc2s1)c1cccc2c1CN(c1nc(C(=O)O)c(CCCOc3ccc(-n4cccn4)cc3)s1)CC2, the Ki (Bcl-2-like protein 1 [1]) is reported as less than 10 pM, the Ki (Bcl-2-like protein 1 [2]) is reported as 990 pM and the Ki [3] is reported as 0.15 µM.
Work on CN(C)CC#Cc1cc(F)c(OCCCc2sc(N3CCc4cccc(C(=O)Nc5nc6ccccc6s5)c4C3)nc2C(=O)O)cc1F yielded a Ki (Bcl-2-like protein 1 [1]) of 30 pM, a Ki (Bcl-2-like protein 1 [2]) of 330 pM and a Ki [3] of 0.09 µM. It also gave an EC50 [4] of 0.126 µM.
Compound O=C(Nc1nc2ccccc2s1)c1cccc2c1CN(c1nc(C(=O)O)c(CCOc3ccc(-n4ncc5cncnc54)cc3)s1)CC2 [A-1107969] has a Ki (Bcl-2-like protein 1 [1]) of 12400 pM, a Ki (Bcl-2-like protein 1 [2]) of 320000 pM and a Ki [3] of 0.09 µM.
For O=C(Nc1nc2ccccc2s1)c1cccc2c1CN(c1nc(C(=O)O)c(CCOc3cccc(-n4ncc5cncnc54)c3)s1)CC2, the Ki (Bcl-2-like protein 1 [1]) was 2220 pM, the Ki (Bcl-2-like protein 1 [2]) was 41100 pM and the Ki [3] was 0.1 µM.
CN1CCN(CCCNc2ncnc3c2cnn3-c2ccc(OCCCc3sc(N4CCc5cccc(C(=O)Nc6nc7ccccc7s6)c5C4)nc3C(=O)O)cc2)CC1 gave a Ki (Bcl-2-like protein 1 [1]) of less than 10 pM and a Ki (Bcl-2-like protein 1 [2]) of 30 pM.
In the case of O=C(Nc1nc2ccccc2s1)c1cccc2c1CN(c1nc(C(=O)O)c(CCCOc3cccc(-n4ncc5cncnc54)c3)s1)CC2, the Ki (Bcl-2-like protein 1 [1]) is reported as 340 pM, the Ki (Bcl-2-like protein 1 [2]) is reported as 10400 pM and the Ki [3] is reported as 0.22 µM.
CN(C)CC#Cc1ccc(OCCCc2sc(N3CCc4cccc(C(=O)Nc5nc6ccccc6s5)c4C3)nc2C(=O)O)c(Cl)c1 gave a Ki (Bcl-2-like protein 1 [2]) of 410 pM, a Ki [3] of 0.28 µM and an EC50 [4] of 0.18 µM.
In the case of O=C(Nc1nc2ccccc2s1)c1cccc2c1CN(c1nc(C(=O)O)c(CCCCOc3ccc(-n4ncc5cncnc54)cc3)s1)CC2, the Ki (Bcl-2-like protein 1 [2]) is reported as 55400 pM.
With CN(C)CC#Cc1ccc(OCCCc2sc(N3CCc4cccc(C(=O)Nc5nc6ccccc6s5)c4C3)nc2C(=O)O)cc1 the Ki (Bcl-2-like protein 1 [1]) was 20 pM, the Ki (Bcl-2-like protein 1 [2]) was 280 pM and the EC50 [4] was 0.6 µM.
CN(C)CC#Cc1ccc(OCCCc2sc(N3CCc4cccc(C(=O)Nc5nc6ccccc6s5)c4C3)nc2C(=O)O)cc1F showed a Ki (Bcl-2-like protein 1 [1]) of 10 pM, a Ki (Bcl-2-like protein 1 [2]) of 1120 pM and a Ki [3] of 0.088 µM. The EC50 [4] was 0.051 µM.
Compound c1ccc(-n2ncc3cncnc32)cc1 has a Kd (Bcl-2-like protein 1 [14]) of 4000 µM.
CN(C)CCCNc1ncnc2c1cnn2-c1ccc(OCCCc2sc(N3CCc4cccc(C(=O)Nc5nc6ccccc6s5)c4C3)nc2C(=O)O)cc1 gave a Ki (Bcl-2-like protein 1 [1]) of less than 10 pM and a Ki [3] of 0.24 µM.
